This is an account of results in PMC6851786 (Journal of Clinical Pharmacology, 2019).

“Also recorded” adds a separate entry of the source. Like-named read-outs stand apart in the source and are kept apart here.

Data set [1] is described as follows: Part 2: effect of CYP3A inhibitor itraconazole on avadomide PK. The following applies: for Tmax / Vd/F / half-life / AUC(0-inf) / AUC(0-t) / Cmax: human, plasma. Format: in vivo, human (healthy adult subjects). An outline of the steps:
(§1)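 Open-label, nonrandomized, single-sequence crossover in healthy adults, each subject serving as own control. Plasma for test compound was taken predose and at 0.5, 1, 2, 3, 4, 6, 8, 12, 24, 48 and 72 h postdose and assayed by validated LC-MS/MS (LLOQ 1 ng/mL; range 1–400 ng/mL). Parameters came from noncompartmental analysis, including apparent volume. The ANOVA used ln AUC0-t, AUC0-inf and Cmax, with treatment fixed and subject random. Combination/alone geometric mean ratios are given with 90% CI.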

For data set [2] the following is noted: across the 0.5- to 3.5-mg dose range; cited from earlier work.
Data set [3] is described as follows: Safety assessment. Format: in vivo, human (healthy adult subjects).
The subject of data set [4] is CYP3A4/5 and CYP1A2. Conditions: human liver microsomes; ref data on file; cited from earlier work. On the technique in general: Liver microsomes are vesicles of endoplasmic reticulum, rich in cytochrome P450 enzymes.
Data set [5] in a line: Part 4: effect of CYP3A4 inducer rifampin on avadomide PK. Type of data set: in vivo, human (healthy adult subjects). Conditions: for Tmax / Vd/F / half-life / AUC(0-inf) / AUC(0-t) / Cmax: human, plasma; for AUC(0-inf): AUC0-inf; for AUC(0-inf) / AUC(0-t) / Cmax: Geometric LS Means; for AUC(0-t): AUC0-t. In a few lines:
as §1

The conditions of data set [6]: cited from earlier work.
Data set [7] can be described thus: Part 3: effect of CYP1A2 inhibitor fluvoxamine on avadomide PK. Type of data set: in vivo, human (healthy adult subjects). The following applies: for Tmax / Vd/F / half-life / AUC(0-inf) / AUC(0-t) / Cmax: human, plasma; for AUC(0-inf): AUC0-inf; for AUC(0-inf) / AUC(0-t) / Cmax: Geometric LS Means; for AUC(0-t): AUC0-t. In a few lines: as §1
For data set [8] the following is noted: cited from earlier work. The source holds these as a separate data set.
For data set [9] the following is noted: with the CYP1A2 inhibitor fluvoxamine; cited from earlier work.
For data set [10] the following is noted: cited from earlier work. This is another data set of the same source.
Data set [11] concerns CYP1A2. Conditions: healthy subjects; cited from earlier work.
Where [12] appears, read: avadomide + itraconazole/avadomide.
[13] abbreviates: Part 2, following avadomide alone.
Where [14] appears, read: Part 2, following avadomide plus itraconazole.
Where [15] appears, read: Part 3, following avadomide alone.
Where [16] appears, read: Part 3, following avadomide plus fluvoxamine.
[17] abbreviates: Part 4, following avadomide plus rifampin.
The mark [18] stands for this setting: avadomide + rifampin /avadomide.
Setting [19] is: oral, 3 mg, avadomide alone, Part 4, N 19, ANOVA.
Where [20] appears, read: oral, avadomide + rifampin, N 18, ANOVA.
Setting [21] is: avadomide + fluvoxamine/avadomide.
[22] abbreviates: fluvoxamine coadministration versus alone.
Where [23] appears, read: oral, 3 mg, avadomide alone, Part 3, N 18, ANOVA.
[24] abbreviates: oral, avadomide + fluvoxamine, N 18, ANOVA.
Setting [25] is: Part 3, following fluvoxamine alone.
The mark [26] stands for this setting: with the CYP3A4 inducer carbamazepine.
Where [27] appears, read: with the CYP3A inhibitor ketoconazole.
Setting [28] is: Part 4, following rifampin alone.

Usually Vd/F stands for the apparent distribution volume after extravascular dosing. What is called half-life is the time in which the quantity being followed falls by half. Low readings indicate rapid decline, high ones slow decline. In the case of `Cc1nc2cccc(N)c2c(=O)n1C1CCC(=O)NC1=O` (centres unmarked) [Avadomide], the “geometric mean ratio of AUC0-t to AUC0-inf” value in data set [1] (avadomide 3 mg alone and with itraconazole, 72-hour sampling) is reported as “greater than 90%”; in data set [5] (avadomide 3 mg alone and with rifampin, 72-hour sampling), “greater than 90%”; in data set [7] (avadomide 3 mg alone and with fluvoxamine, 72-hour sampling), “greater than 90%”. Further, the “AUC0-t, Ratio of Geometric LS Means” value in data set [1] (setting [12]) stood at 100.54%; in [5] (setting [18]), 62.34%; in data set [7] (setting [21]) it was 160.35%. In addition, the “Cmax, Ratio of Geometric LS Means” value in [1] (setting [12]) is on record as ~93.64%; in [5] (setting [18]), 88.17%; in [7] (setting [21]), 107.59%. Besides, the Tmax in data set [1] (oral) was 1 h; in data set [1] (po, 3 mg), 1 h; in [5] (oral), 0.53 h; in data set [5] (po, 3 mg), 0.55 h; in [6] (single oral dose 3 to 15 mg, healthy adult subjects), “approximately 1 hour”; in data set [7] (oral), 0.79 h. Also, in data set [7] (po, 3 mg), the Tmax was found to be 0.5 h. Further, the Vd/F in [1] (oral) worked out at 53.8 L; in data set [1] (po, 3 mg), 54.7 L; in data set [5] (oral) it was 57.3 L; in data set [5] (po, 3 mg), 55 L; in [7] (oral), 54.3 L; in data set [7] (po, 3 mg), 55.2 L. Moreover, the half-life is 8.79 h in data set [1] (oral); 8.94 h in data set [1] (po, 3 mg); 6.08 h in data set [5] (oral); 9.29 h in data set [5] (po, 3 mg); 13.7 h in data set [7] (oral); 9.16 h in data set [7] (po, 3 mg). Moreover, the AUC(0-inf) in [1] (oral, 3 mg) stood at 708 ng·h/mL; in data set [1] (po, 3 mg), 708 ng·h/mL; in data set [5] (setting [19]) it was 733 ng·h/mL; in [5] (setting [20]), 460 ng·h/mL; in data set [7] (setting [23]) it was 709 ng·h/mL; in data set [7] (setting [24]) it was 1100 ng·h/mL. The AUC(0-t) was found to be 675 ng·h/mL in [1] (oral, 3 mg); 675 ng·h/mL in [1] (po, 3 mg); 687 ng·h/mL in data set [5] (setting [19]); 428 ng·h/mL in data set [5] (setting [20]); 667 ng·h/mL in data set [7] (setting [23]); 1070 ng·h/mL in data set [7] (setting [24]). In addition, the Cmax in [1] (oral, 3 mg) stood at 70.8 ng/mL; in [1] (po, 3 mg), 70.8 ng/mL; in data set [5] (setting [19]) it was 74.8 ng/mL; in [5] (setting [20]), 65.9 ng/mL; in data set [7] (oral, 3 mg, avadomide alone, Part 3, N 19, ANOVA), 70.2 ng/mL; in data set [7] (setting [24]), 75.6 ng/mL. For the same compound, in [2], the “plasma exposure versus dose” value is “increased in a dose‐dependent manner”. For the same compound, the “number of TEAEs reported” value in data set [3] (setting [13]) is listed as 2 TEAEs; in data set [3] (setting [14]), 2 TEAEs; in data set [3] (setting [15]) it was 7 TEAEs; in data set [3] (setting [16]) it was 9 TEAEs; in data set [3] (setting [17]), 1 TEAE. The “subjects reporting TEAEs” value is 10.5% in data set [3] (setting [13]); 10.5% in data set [3] (setting [14]); 15.8% in [3] (setting [15]); 38.9% in data set [3] (setting [16]); “No subjects reported TEAEs” in [3] (Part 4, after avadomide alone); 5.6% in data set [3] (setting [17]). Moreover, the “moderate TEAE of vomiting, considered related to the IP” value in data set [3] (setting [15]) was 1 subject. Also, the tolerability result in data set [3] (single oral dose of 3 mg alone or coadministered with fluvoxamine, itraconazole, or rifampin) is listed as “well tolerated”; in data set [6] (single oral doses of up to 15 mg, healthy subjects) it was “well tolerated”. The “enzymes involved in oxidative metabolism” value in data set [4] is “major enzymes involved in the oxidative metabolism; also recorded: major isozymes involved in oxidative metabolism; also recorded: metabolized mainly by CYP3A and CYP1A2 in vitro”. For the same compound, the entries for the “AUC0-inf, Ratio of Geometric LS Means” value in data set [5] (setting [18]) and in [7] (setting [21]) were 62.83% and 154.81%, respectively. Besides, the “plasma avadomide t½ (without CYP inhibition)” value in data set [6] (healthy subjects) is ~8 h. Besides, the “decrease of apparent clearance” value in data set [7] (setting [22]) stood at 34%. In data set [7] (setting [22]), the “prolongation of avadomide t½” value stood at 50%.

`COCCCC/C(=N\OCCN)c1ccc(C(F)(F)F)cc1` [fluvoxamine, reference compound]: in [3] (setting [25]), the “number of TEAEs reported” value is listed as 11 TEAEs and the “subjects reporting TEAEs” value worked out at 31.6%.

Turning to `CCC(C)n1ncn(-c2ccc(N3CCN(c4ccc(OCC5COC(Cn6cncn6)(c6ccc(Cl)cc6Cl)O5)cc4)CC3)cc2)c1=O` (centres unmarked) [itraconazole, reference compound], the “subjects reporting TEAEs” value in data set [3] (Part 2, after itraconazole alone) is “No subjects reported TEAEs”.

For `Nc1cccc2c1C(=O)N(C1CCC(=O)NC1=O)C2=O` (centres unmarked) [pomalidomide], the “AUC, % of that when administered alone” value is on record as 79.7% in [8] (setting [26]), 118.8% in [8] (setting [27]) and 225.1% in data set [9]. Further, the “Cmax, % of that when administered alone” value is 75.0% in data set [8] (setting [26]), 107.3% in data set [8] (setting [27]) and 123.7% in [9]. For the same compound, the metabolism and elimination result in [10] is “primarily metabolized by CYP1A2 and CYP3A, with a low fraction excreted in urine as unchanged drug”.

In the case of `CO[C@H]1/C=C/O[C@@]2(C)Oc3c(C)c(O)c4c(O)c(c(/C=N/N5CCN(C)CC5)c(O)c4c3C2=O)NC(=O)/C(C)=C\C=C\[C@H](C)[C@H](O)[C@@H](C)[C@@H](O)[C@@H](C)[C@H](OC(C)=O)[C@@H]1C` [rifampin, reference compound], in data set [3] (setting [28]), the “number of TEAEs reported” value worked out at 5 TEAEs and the “subjects reporting TEAEs” value was found to be 22.2%. Also, the “increase in conversion of caffeine to paraxanthine mediated by CYP1A2” value in [11] is listed as 15%.
